Measurements from ChEMBL document CHEMBL1133005, “Improving the oral bioavailability of the iron chelator HBED by breaking the symmetry of the intramolecular H-bond network” (J Med Chem, 2000).

Key:
Type in all cases: physicochemical
[1] = Evaluated for ionization constant (pKa3) by titrations performed in presence of MeOH solvent at a dielectric constant of 62; conditions: MeOH cosolvent; read-out: pKa3
Outline: (§1)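 pH-metric titration in mixed water/cosolvent media (MeOH or EtOH, depending on the ligand) at several cosolvent proportions, each proportion setting the dielectric constant. Electrode calibrated with pH 7.00 phosphate buffer and standardized after a blank titration by a nonlinear semiempirical fit. Readings were converted to pcH to give concentration-scale constants.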

[2] = Evaluated for ionization constant (pKa4) by titrations performed in presence of MeOH solvent at a dielectric constant of 78; conditions: MeOH cosolvent; read-out: pKa4
[3] = Evaluated for ionization constant (pKa2) by titrations performed in presence of MeOH solvent at a dielectric constant of 49; conditions: MeOH cosolvent, dielectric constant 49; read-out: pKa2; outline: as §1
[4] = Evaluated for ionization constant (pKa1) by titrations performed in absence of a cosolvent at a dielectric constant of 78; conditions: no cosolvent, dielectric constant 78; read-out: pKa1
[5] = Partition coefficient (logP) (cyclohexane)
Outline: (§2)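 Free-ligand partition coefficients are measured by the pH-metric technique. This uses two linked titrations: a normal aqueous titration, then a two-phase titration in the presence of the partition solvent.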

[6] = Partition coefficient (logP) (chloroform); outline: as §2
[7] = Evaluated for ionization constant (pKa2) by titrations performed in absence of cosolvent and at a dielectric constant of 78; conditions: no cosolvent, dielectric constant 78; read-out: pKa2
[8] = Evaluated for ionization constant (pKa4) by titrations performed in presence of MeOH solvent at a dielectric constant of 56; conditions: MeOH cosolvent; read-out: pKa4; outline: as §1
[9] = Evaluated for ionization constant (pKa4) by titrations performed using the method of Yasuda and Shedlovsky; conditions: read-out: pKa4
Outline: (§3)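 Potentiometric pH titration. The electrode is calibrated with pH 7.00 phosphate buffer. A blank titration before each set standardizes the electrode by a nonlinear semiempirical equation, and readings are converted to the concentration scale pcH = −log[H+]. Runs use varying amounts of MeOH or EtOH cosolvent, and aqueous pKa values are extrapolated by the Yasuda–Shedlovsky method. Low pKa values (pH < 2) are determined by spectrophotometric titration.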

[10] = Evaluated for ionization constant (pKa2) by titrations performed in presence of MeOH solvent at a dielectric constant of 56; conditions: MeOH cosolvent, dielectric constant 56; read-out: pKa2; outline: as §1
[11] = Evaluated for ionization constant (pKa5) by titrations performed in presence of MeOH solvent at a dielectric constant of 49; conditions: MeOH cosolvent; read-out: pKa5; outline: as §3
[12] = Evaluated for ionization constant (pKa5) by titrations performed using the method of Yasuda and Shedlovsky; conditions: read-out: pKa5; outline: as §3
[13] = Evaluated for ionization constant (pKa3) by titrations performed in presence of MeOH solvent at a dielectric constant of 49; conditions: MeOH cosolvent; read-out: pKa3; outline: as §1
[14] = Evaluated for ionization constant (pKa5) by titrations performed in presence of MeOH solvent at a dielectric constant of 62; conditions: MeOH cosolvent; read-out: pKa5; outline: as §3
[15] = Evaluated for ionization constant (pKa2) by titrations performed using method of Yasuda and Shedlovsky; conditions: read-out: pKa2
Outline: (§4)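 Aqueous constants were extrapolated by the Yasuda–Shedlovsky method from pH-metric titrations run at several MeOH or EtOH cosolvent levels. Electrode calibrated with pH 7.00 phosphate buffer and standardized after a blank titration. Values are expressed on the pcH (-log[H+]) concentration scale.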

[16] = Evaluated for ionization constant (pKa3) by titrations performed using the method of Yasuda and Shedlovsky; conditions: read-out: pKa3; outline: as §4
[17] = Evaluated for ionization constant (pKa5) by titrations performed in presence of MeOH solvent at a dielectric constant of 56; conditions: MeOH cosolvent; read-out: pKa5; outline: as §3
[18] = Evaluated for ionization constant (pKa2) by titrations performed in presence of MeOH solvent at a dielectric constant of 62; conditions: MeOH cosolvent, dielectric constant 62; read-out: pKa2; outline: as §1
[19] = Evaluated for ionization constant (pKa4) by titrations performed in presence of MeOH solvent at a dielectric constant of 49; conditions: MeOH cosolvent; read-out: pKa4; outline: as §1
[20] = Partition coefficient (logP); conditions: octanol/water; outline: as §2
[21] = Evaluated for ionization constant (pKa4) by titrations performed in presence of MeOH solvent at a dielectric constant of 62; conditions: MeOH cosolvent; read-out: pKa4; outline: as §1
[22] = Evaluated for ionization constant (pKa3) by titrations performed in presence of MeOH solvent at a dielectric constant of 56; conditions: MeOH cosolvent; read-out: pKa3; outline: as §1
[23] = Evaluated for ionization constant (pKa3) by titrations performed in absence of cosolvent and at a dielectric constant of 78; conditions: no cosolvent; read-out: pKa3
[24] = Evaluated for ionization constant (pKa2) by titrations performed in the presence of EtOH and at a dielectric constant of 52; conditions: EtOH cosolvent, dielectric constant 52; read-out: pKa2; outline: as §1
[25] = Evaluated for ionization constant (pKa3) by titrations performed in the presence of EtOH and at a dielectric constant of 57; conditions: EtOH cosolvent; read-out: pKa3; outline: as §1
[26] = Evaluated for ionization constant (pKa4) by titrations performed in the presence of EtOH and at a dielectric constant of 52; conditions: EtOH cosolvent; read-out: pKa4; outline: as §1
[27] = Evaluated for ionization constant (pKa3) by titrations performed in the presence of EtOH and at a dielectric constant of 63; conditions: EtOH cosolvent; read-out: pKa3; outline: as §1
[28] = Evaluated for ionization constant (pKa3) by titrations performed in the presence of EtOH and at a dielectric constant of 52; conditions: EtOH cosolvent; read-out: pKa3; outline: as §1
[29] = Evaluated for ionization constant (pKa1) by titrations performed using method of Yasuda and Shedlovsky; conditions: read-out: pKa1; outline: as §4
[30] = Evaluated for ionization constant (pKa4) by titrations performed in the presence of EtOH and at a dielectric constant of 63; conditions: EtOH cosolvent; read-out: pKa4; outline: as §1
[31] = Evaluated for ionization constant (pKa4) by titrations performed in the presence of EtOH and at a dielectric constant of 57; conditions: EtOH cosolvent; read-out: pKa4; outline: as §1
[32] = Evaluated for ionization constant (pKa2) by titrations performed in the presence of EtOH and at a dielectric constant of 57; conditions: EtOH cosolvent, dielectric constant 57; read-out: pKa2; outline: as §1
[33] = Evaluated for ionization constant (pKa3) by titrations performed in presence of a MeOH and at a dielectric constant of 56; conditions: MeOH cosolvent; read-out: pKa3; outline: as §1
[34] = Evaluated for ionization constant (pKa2) by titrations performed in presence of a MeOH and at a dielectric constant of 56; conditions: MeOH cosolvent, dielectric constant 56; read-out: pKa2; outline: as §1
[35] = Evaluated for ionization constant (pKa1) by titrations performed in presence of a MeOH and at a dielectric constant of 56; conditions: MeOH cosolvent, dielectric constant 56; read-out: pKa1; outline: as §1
[36] = Evaluated for ionization constant (pKa4) by titrations performed in presence of a MeOH and at a dielectric constant of 62; conditions: MeOH cosolvent; read-out: pKa4; outline: as §1
[37] = Evaluated for ionization constant (pKa4) by titrations performed in presence of a MeOH and at a dielectric constant of 49; conditions: MeOH cosolvent; read-out: pKa4; outline: as §1
[38] = Evaluated for ionization constant (pKa3) by titrations performed in presence of a MeOH and at a dielectric constant of 49; conditions: MeOH cosolvent; read-out: pKa3; outline: as §1
[39] = Evaluated for ionization constant (pKa1) by titrations performed in presence of a MeOH and at a dielectric constant of 62; conditions: MeOH cosolvent, dielectric constant 62; read-out: pKa1; outline: as §1
[40] = Evaluated for ionization constant (pKa2) by titrations performed in presence of a MeOH and at a dielectric constant of 62; conditions: MeOH cosolvent, dielectric constant 62; read-out: pKa2; outline: as §1
[41] = Evaluated for ionization constant (pKa2) by titrations performed in presence of a MeOH and at a dielectric constant of 49; conditions: MeOH cosolvent, dielectric constant 49; read-out: pKa2; outline: as §1
[42] = Evaluated for ionization constant (pKa3) by titrations performed in presence of a MeOH and at a dielectric constant of 62; conditions: MeOH cosolvent; read-out: pKa3; outline: as §1
[43] = Evaluated for ionization constant (pKa4) by titrations performed in presence of a MeOH and at a dielectric constant of 56; conditions: MeOH cosolvent; read-out: pKa4; outline: as §1

**Q.** Which pKa [1] does the source give for `COC(=O)CN(CCN(CC(=O)[O-])Cc1ccccc1O)Cc1ccccc1O.[Na+]` here?
**A.** 7.56

**Q.** What about the pKa [2] of the same compound?
**A.** 2.61

**Q.** What about the pKa [3] of the same compound?
**A.** 12.2

**Q.** And the pKa [4]?
**A.** 12.1

**Q.** And the logP [5]?
**A.** < -2

**Q.** What about the logP [6] of the same compound?
**A.** -0.29

**Q.** What about the pKa [7] of the same compound?
**A.** 10.9

**Q.** What about the pKa [8] of the same compound?
**A.** 2.77

**Q.** And the pKa [9]?
**A.** 2.49

**Q.** What about the pKa [10] of the same compound?
**A.** 12.1

**Q.** What about the pKa [11] of the same compound?
**A.** 0.9

**Q.** And the pKa [12]?
**A.** 1.3

**Q.** And the pKa [13]?
**A.** 7.41

**Q.** And the pKa [14]?
**A.** 1.15

**Q.** And the pKa [15]?
**A.** 11.5

**Q.** And the pKa [16]?
**A.** 7.68

**Q.** And the pKa [17]?
**A.** 0.97

**Q.** And the pKa [18]?
**A.** 11.8

**Q.** What about the pKa [19] of the same compound?
**A.** 2.94

**Q.** What about the logP [20] of the same compound?
**A.** 0.5

**Q.** And the pKa [21]?
**A.** 2.68

**Q.** And the pKa [22]?
**A.** 7.48

**Q.** And the pKa [23]?
**A.** 7.67

**Q.** Which pKa [24] does the source give for `CCOC(=O)CN(CCN(CC(=O)OCC)Cc1ccccc1O)Cc1ccccc1O` here?
**A.** 11.8

**Q.** And the pKa [25]?
**A.** 5.25

**Q.** What about the logP [5] of the same compound?
**A.** 3.22

**Q.** And the pKa [26]?
**A.** 1.05

**Q.** And the pKa [27]?
**A.** 5.45

**Q.** And the logP [6]?
**A.** 3.35

**Q.** And the pKa [9]?
**A.** 1.8

**Q.** And the pKa [28]?
**A.** 5.09

**Q.** What about the pKa [29] of the same compound?
**A.** 12.2

**Q.** What about the pKa [15] of the same compound?
**A.** 10.9

**Q.** What about the pKa [30] of the same compound?
**A.** 1.42

**Q.** And the pKa [16]?
**A.** 5.7

**Q.** And the pKa [31]?
**A.** 1.21

**Q.** And the logP [20]?
**A.** 3.35

**Q.** And the pKa [32]?
**A.** 11.6

**Q.** For `COC(=O)CN(CCN(CC(=O)OC)Cc1ccccc1O)Cc1ccccc1O`, which pKa [33] is on record?
**A.** 5.46

**Q.** What about the pKa [34] of the same compound?
**A.** 11.6

**Q.** And the logP [5]?
**A.** 2.11

**Q.** And the pKa [35]?
**A.** 12.9

**Q.** And the pKa [36]?
**A.** 1.1

**Q.** And the pKa [9]?
**A.** 1.4

**Q.** And the pKa [29]?
**A.** 12.2

**Q.** And the pKa [15]?
**A.** 10.9

**Q.** And the pKa [16]?
**A.** 5.7

**Q.** And the pKa [37]?
**A.** 0.69

**Q.** What about the pKa [38] of the same compound?
**A.** 5.4

**Q.** What about the pKa [39] of the same compound?
**A.** 12.6

**Q.** And the logP [20]?
**A.** 2.86

**Q.** What about the pKa [40] of the same compound?
**A.** 11.3

**Q.** And the pKa [41]?
**A.** 11.9

**Q.** And the pKa [42]?
**A.** 5.58

**Q.** And the pKa [43]?
**A.** 0.82
